Experimental data taken from ChEMBL document CHEMBL3877264, “Quinolidene-rhodanine conjugates: Facile synthesis and biological evaluation” (Eur J Med Chem, 2017).
≈ marks a conversion by molar mass, not a printed value.

Assays:
Assay type in all cases: functional
[1] = system: Staphylococcus aureus; assay: Antibacterial activity against of Staphylococcus aureus NCIM 2010 measured after 12 hrs; settings: NCIM 2010, 12 h
Method in brief: (§1)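 Bacteria grown in LB at 37 °C and 180 rpm to OD 1. Compounds added to wells, then 0.1% inoculum of 1 OD culture (620 nm). Growth read as OD at 620 nm after 8 h for gram-negative and after 12 h for gram-positive strains.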

[2] = system: Staphylococcus aureus; assay: Growth inhibition of Staphylococcus aureus NCIM 2010 at 10 ug/ml measured after 12 hrs relative to control; settings: NCIM 2010, 12 h, read-out: GI; method in brief: as §1
[3] = system: Pseudomonas fluorescens; assay: Growth inhibition of Pseudomonas fluorescens NCIM 2036 at 10 ug/ml measured after 8 hrs relative to control; settings: NCIM 2036, 8 h, read-out: GI; method in brief: as §1
[4] = system: Staphylococcus aureus; assay: Growth inhibition of Staphylococcus aureus NCIM 2010 at 3 ug/ml measured after 12 hrs relative to control; settings: NCIM 2010, 12 h, read-out: GI; method in brief: as §1
[5] = system: Bacillus subtilis; assay: Growth inhibition of Bacillus subtilis NCIM 2079 at 30 ug/ml measured after 12 hrs relative to control; settings: NCIM 2079, 12 h, read-out: GI; method in brief: as §1
[6] = system: Pseudomonas fluorescens; assay: Growth inhibition of Pseudomonas fluorescens NCIM 2036 at 30 ug/ml measured after 8 hrs relative to control; settings: NCIM 2036, 8 h, read-out: GI; method in brief: as §1
[7] = system: Pseudomonas fluorescens; assay: Antibacterial activity against Pseudomonas fluorescens NCIM 2036 measured after 8 hrs; settings: NCIM 2036, 8 h; method in brief: as §1
[8] = system: Aspergillus niger; assay: Antifungal activity against Aspergillus niger NCIM 1196 by standard agar method
Method in brief: (§2)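 MICs determined by standard agar method; DMSO as solvent control.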

[9] = system: Bacillus subtilis; assay: Growth inhibition of Bacillus subtilis NCIM 2079 at 10 ug/ml measured after 12 hrs relative to control; settings: NCIM 2079, 12 h, read-out: GI; method in brief: as §1
[10] = system: Mycobacterium tuberculosis; assay: Growth inhibition of Mycobacterium tuberculosis H37Ra ATCC 25177 at active stage measured after 8 days by XTT dye based two fold dilution method; settings: H37Ra ATCC 25177, 192 h
Method in brief: (§3)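 MTB H37Ra was grown in Dubos medium, then exposed in Mycobacterium pheli minimal medium (pH 6.6) to compounds dissolved in DMSO. The assay ended on day 8 (active) or day 12 (dormant). Viable cells were measured by XTT reduction menadione assay at 470 nm, blank-corrected, relative to vehicle control. Triplicates were expressed as mean ± SD. MIC came from dose-response curves.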

[11] = system: Bacillus subtilis; assay: Antibacterial activity against Bacillus subtilis NCIM 2079 measured after 12 hrs; settings: NCIM 2079, 12 h; method in brief: as §1
[12] = system: Mycobacterium tuberculosis; assay: Growth inhibition of Mycobacterium bovis BCG ATCC 35743 at dormant stage measured after 12 days by nitrate reductase dye based two fold dilution method; settings: BCG str. ATCC 35743, 288 h
Method in brief: (§4)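 M. bovis BCG was grown in Dubos medium and assayed in Mycobacterium pheli minimal medium (pH 6.6), with compounds from DMSO stocks. Incubation lasted 8 days for active and 12 days for dormant cultures. Viability was read by nitrate reductase at 540 nm against cell-free blanks, with vehicle set as 100% growth. Primary screen was at 30, 10 and 3 µg/ml, in triplicate, mean ± SD. MIC was taken from dose-response curves.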

[13] = system: Pseudomonas fluorescens; assay: Growth inhibition of Pseudomonas fluorescens NCIM 2036 at 3 ug/ml measured after 8 hrs relative to control; settings: NCIM 2036, 8 h, read-out: GI; method in brief: as §1
[14] = system: Mycobacterium tuberculosis; assay: Growth inhibition of Mycobacterium bovis BCG ATCC 35743 at dormant stage at 30 ug/ml measured after 12 days by nitrate reductase dye based two fold dilution method relative to control; settings: BCG str. ATCC 35743, 288 h, read-out: GI; method in brief: as §4
[15] = system: Staphylococcus aureus; assay: Growth inhibition of Staphylococcus aureus NCIM 2010 at 30 ug/ml measured after 12 hrs relative to control; settings: NCIM 2010, 12 h, read-out: GI; method in brief: as §1
[16] = system: Escherichia coli; assay: Antibacterial activity against Escherichia coli NCIM 2688 measured after 8 hrs; settings: NCIM 2688, 8 h; method in brief: as §1
[17] = system: Aspergillus flavus; assay: Antifungal activity against Aspergillus flavus NCIM 539 by standard agar method; method in brief: as §2
[18] = system: Bacillus subtilis; assay: Growth inhibition of Bacillus subtilis NCIM 2079 at 3 ug/ml measured after 12 hrs relative to control; settings: NCIM 2079, 12 h, read-out: GI; method in brief: as §1
[19] = Antifungal activity against Fusarium oxysporum NCIM 1332 by standard agar method; method in brief: as §2
[20] = system: Mycobacterium tuberculosis; assay: Growth inhibition of Mycobacterium bovis BCG ATCC 35743 at active stage measured after 8 days by nitrate reductase dye based two fold dilution method; settings: BCG str. ATCC 35743, 192 h; method in brief: as §4
[21] = system: Escherichia coli; assay: Growth inhibition of Escherichia coli NCIM 2688 at 10 ug/ml measured after 8 hrs relative to control; settings: NCIM 2688, 8 h, read-out: GI; method in brief: as §1
[22] = system: Mycobacterium tuberculosis; assay: Growth inhibition of Mycobacterium bovis BCG ATCC 35743 at dormant stage at 3 ug/ml measured after 12 days by nitrate reductase dye based two fold dilution method relative to control; settings: BCG str. ATCC 35743, 288 h, read-out: GI; method in brief: as §4
[23] = system: Mycobacterium tuberculosis; assay: Growth inhibition of Mycobacterium bovis BCG ATCC 35743 at dormant stage at 10 ug/ml measured after 12 days by nitrate reductase dye based two fold dilution method relative to control; settings: BCG str. ATCC 35743, 288 h, read-out: GI; method in brief: as §4
[24] = system: Escherichia coli; assay: Growth inhibition of Escherichia coli NCIM 2688 at 30 ug/ml measured after 8 hrs relative to control; settings: NCIM 2688, 8 h, read-out: GI; method in brief: as §1
[25] = system: Mycobacterium tuberculosis; assay: Growth inhibition of Mycobacterium tuberculosis H37Ra ATCC 25177 at dormant stage measured after 12 days by XTT dye based two fold dilution method; settings: H37Ra ATCC 25177, 288 h; method in brief: as §3
[26] = system: Escherichia coli; assay: Growth inhibition of Escherichia coli NCIM 2688 at 3 ug/ml measured after 8 hrs relative to control; settings: NCIM 2688, 8 h, read-out: GI; method in brief: as §1
[27] = system: Candida albicans; assay: Antifungal activity against Candida albicans NCIM 3471 by standard agar method; method in brief: as §2
[28] = Antifungal activity against Cryptococcus neoformans NCIM 576 by standard agar method; method in brief: as §2

| SMILES | MIC [1] | inhibition of growth at 10 µg/mL [2] | inhibition of growth at 10 µg/mL [3] | inhibition of growth at 3 µg/mL [4] | inhibition of growth at 30 µg/mL [5] | inhibition of growth at 30 µg/mL [6] | MIC [7] | inhibition of growth at 10 µg/mL [9] | IC50 [10] | IC90 [10] | MIC [11] | IC50 [12] | IC90 [12] | inhibition of growth at 3 µg/mL [13] | inhibition of growth at 30 µg/mL [14] | inhibition of growth at 30 µg/mL [15] | MIC [16] | MIC [17] | inhibition of growth at 3 µg/mL [18] | IC50 [20] | also measured |
| --- | --- | --- | --- | --- | --- | --- | --- | --- | --- | --- | --- | --- | --- | --- | --- | --- | --- | --- | --- | --- | --- |
| CCOc1ccc2nc(Cl)c(/C=C3\SC(=S)N(CC(=O)O)C3=O)cc2c1 | > 30 µg/mL | -13.4% | 24.4% | 2.94% | -2.41% | 4.87% | > 30 µg/mL | -0.253% | > 30 µg/mL | > 30 µg/mL | > 30 µg/mL | > 30 µg/mL | > 30 µg/mL | -5.49% | 9.17% | -9.57% | > 30 µg/mL | 100 µg/mL (≈ 245 µM) | -12.7% | > 30 µg/mL | MIC [8]: 125 µg/mL (≈ 306 µM); MIC [19]: 150 µg/mL (≈ 367 µM); IC90 [20]: > 30 µg/mL; inhibition of growth at 10 µg/mL [21]: 18.5%; inhibition of growth at 3 µg/mL [22]: 26.3%; inhibition of growth at 10 µg/mL [23]: 24.8%; inhibition of growth at 30 µg/mL [24]: 71.9%; IC50 [25]: > 30 µg/mL; IC90 [25]: > 30 µg/mL; inhibition of growth at 3 µg/mL [26]: 5.91% |
| O=C(O)CCN1C(=O)/C(=C/c2cc3cc(Cl)ccc3nc2Cl)SC1=S | > 30 µg/mL | -36.7% | 6.58% | -7.27% | 0.333% | -10% | > 30 µg/mL | -1.12% | > 30 µg/mL | > 30 µg/mL | > 30 µg/mL | > 30 µg/mL | > 30 µg/mL | 3.17% | 56.5% | -65.7% | > 30 µg/mL | 100 µg/mL (≈ 242 µM) | 1.91% | > 30 µg/mL | MIC [8]: 200 µg/mL (≈ 484 µM); IC90 [20]: > 30 µg/mL; inhibition of growth at 10 µg/mL [21]: 27.1%; inhibition of growth at 3 µg/mL [22]: 13.7%; inhibition of growth at 10 µg/mL [23]: 25.7%; inhibition of growth at 30 µg/mL [24]: 37.3%; IC50 [25]: > 30 µg/mL; IC90 [25]: > 30 µg/mL; MIC [27]: 200 µg/mL (≈ 484 µM); inhibition of growth at 3 µg/mL [26]: 20.6%; MIC [28]: 150 µg/mL (≈ 363 µM) |
| NC[C@H]1O[C@H](O[C@H]2[C@H](O)[C@@H](O[C@H]3O[C@H](CO)[C@@H](O)[C@H](N)[C@H]3O)[C@H](N)C[C@@H]2N)[C@H](O)[C@@H](O)[C@@H]1O [KANAMYCIN] | 16 µg/mL (≈ 33 µM) | – | – | – | – | – | 0.012 µg/mL (≈ 0.0248 µM) | – | – | – | 0.25 µg/mL (≈ 0.516 µM) | – | – | – | – | – | 0.67 µg/mL (≈ 1.38 µM) | – | – | – | – |
| COc1ccc2cc(/C=C3\SC(=S)N(CCC(=O)O)C3=O)c(Cl)nc2c1 | > 30 µg/mL | -12.1% | -3.31% | -13% | 0.458% | -33.9% | > 30 µg/mL | -0.582% | > 30 µg/mL | > 30 µg/mL | > 30 µg/mL | > 30 µg/mL | > 30 µg/mL | -62.2% | 11.3% | -17.3% | > 30 µg/mL | 100 µg/mL (≈ 245 µM) | -3.95% | > 30 µg/mL | MIC [8]: 200 µg/mL (≈ 489 µM); IC90 [20]: > 30 µg/mL; inhibition of growth at 10 µg/mL [21]: 13.7%; inhibition of growth at 3 µg/mL [22]: 14.1%; inhibition of growth at 10 µg/mL [23]: 16.9%; inhibition of growth at 30 µg/mL [24]: 6.84%; IC50 [25]: > 30 µg/mL; IC90 [25]: > 30 µg/mL; MIC [27]: 150 µg/mL (≈ 367 µM); inhibition of growth at 3 µg/mL [26]: 2.29%; MIC [28]: 150 µg/mL (≈ 367 µM) |
| CC1(C)S[C@@H]2[C@H](NC(=O)[C@H](N)c3ccccc3)C(=O)N2[C@H]1C(=O)O [AMPICILLIN] | 0.12 µg/mL (≈ 0.343 µM) | – | – | – | – | – | 2.83 µg/mL (≈ 8.1 µM) | – | – | – | 5.89 µg/mL (≈ 16.9 µM) | – | – | – | – | – | 0.41 µg/mL (≈ 1.17 µM) | – | – | – | – |
| COc1ccc2nc(Cl)c(/C=C3\SC(=S)N(CC(=O)O)C3=O)cc2c1 | > 30 µg/mL | -25.4% | 0.664% | -29.3% | -33.3% | -6.43% | > 30 µg/mL | -37.3% | > 30 µg/mL | > 30 µg/mL | > 30 µg/mL | > 30 µg/mL | > 30 µg/mL | -4.12% | 32% | -35.7% | > 30 µg/mL | 200 µg/mL (≈ 507 µM) | -37% | > 30 µg/mL | MIC [19]: 125 µg/mL (≈ 317 µM); IC90 [20]: > 30 µg/mL; inhibition of growth at 10 µg/mL [21]: -19.5%; inhibition of growth at 3 µg/mL [22]: 6.02%; inhibition of growth at 10 µg/mL [23]: 27.3%; inhibition of growth at 30 µg/mL [24]: -50.9%; IC50 [25]: > 30 µg/mL; IC90 [25]: > 30 µg/mL; MIC [27]: 150 µg/mL (≈ 380 µM); inhibition of growth at 3 µg/mL [26]: -23.7%; MIC [28]: 150 µg/mL (≈ 380 µM) |
